Results published in ChEMBL document CHEMBL1649279, “The final step of hygromycin A biosynthesis, oxidation of C-5''-dihydrohygromycin A, is linked to a putative proton gradient-dependent efflux” (Antimicrob Agents Chemother, 2009).
Values after ≈ are worked out from the molar mass of the structure shown.

Tests used:
Escherichia coli [1] = assay: Inhibition of protein synthesis in Escherichia coli assessed as green fluorescent protein synthesis by coupled transcription-translation assay; format: functional, organism-based
Outline: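 E. coli lysate coupled transcription-translation with a GFP template, run with and without antibiotic at increasing concentrations. GFP measured by fluorescence scanning and native PAGE. Triplicates, expressed as percent of fluorescence without antibiotic.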

Escherichia coli [2] = assay: Antimicrobial activity against tolC deficient Escherichia coli by after 2 hrs; format: functional
Outline: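 ΔtolC E. coli grown in 200 μl LB at 37°C for 2 h across a range of antibiotic concentrations, read by A600. MIC is the lowest concentration giving 95% growth inhibition relative to an untreated culture.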

[3] = tested on: Streptomyces hygroscopicus; assay: Antimicrobial activity against wild type Streptomyces hygroscopicus by after 48 hrs by agar plate dilution method; format: functional
Outline: (§1)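 Spores plated on yeast extract malt extract agar containing a series of HA concentrations, incubated 48 h at 30°C, then scored for growth. MIC taken as the lowest HA concentration preventing visible growth of at least 95% of CFU.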

[4] = tested on: Streptomyces hygroscopicus; assay: Antimicrobial activity against hyg19 deficient Streptomyces hygroscopicus SCH30 by after 48 hrs by agar plate dilution method; format: functional; settings: SCH30, 48 h; outline: as §1
[5] = tested on: Streptomyces hygroscopicus; assay: Antimicrobial activity against hyg28 deficient Streptomyces hygroscopicus SCH30 by after 48 hrs by agar plate dilution method; format: functional; settings: SCH30, 48 h; outline: as §1
Streptomyces lividans = assay: Antimicrobial activity against Streptomyces lividans by after 48 hrs by agar plate dilution method; format: functional; outline: as §1
[6] = tested on: Streptomyces hygroscopicus; assay: Ratio of Kcat to Km for Streptomyces hygroscopicus recombinant N-terminal His-tagged Hyg26 reductase expressed in Escherichia coli BL21 (DE3)
Outline: (§2)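 His-tagged Hyg26, expressed in E. coli BL21-CodonPlus(DE3) and purified on Ni-NTA. Reductase kinetics: 800 ng enzyme, 50 mM phosphate pH 6 with 2 mM TCEP, 37°C, 15 min. NADH fixed at 60 mM with antibiotic 2–60 mM; for NADH, HA fixed at 20 mM with NADH 0.25–10 mM. DHHA-type product quantified by reverse-phase HPLC peak area. Duplicates averaged and fitted for kinetic parameters.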

[7] = tested on: Streptomyces hygroscopicus; assay: Antimicrobial activity against hyg19-hyg20-hyg21 deficient Streptomyces hygroscopicus SCH30 by after 48 hrs by agar plate dilution method; format: functional; settings: SCH30, 48 h; outline: as §1
[8] = tested on: Streptomyces hygroscopicus; assay: Antimicrobial activity against hyg20 deficient Streptomyces hygroscopicus SCH30 by after 48 hrs by agar plate dilution method; format: functional; settings: SCH30, 48 h; outline: as §1
[9] = tested on: Streptomyces hygroscopicus; assay: Activity at Streptomyces hygroscopicus recombinant N-terminal His-tagged Hyg26 reductase expressed in Escherichia coli BL21 (DE3); outline: as §2

IC50 (Escherichia coli [1]) | IC90 (Escherichia coli [1]) | MIC (Escherichia coli [2]) | MIC [3] | MIC [4] | MIC [5] | MIC (Streptomyces lividans) | kcat/Km [6] | MIC [7] | MIC [8] | Km [9] | kcat [9] | SMILES
7400 nM | 50000 nM | 150 µg/mL (≈ 291 µM) |  |  |  |  |  |  |  |  |  | CO[C@@H]1[C@H](O)[C@@H](O)[C@@H](NC(=O)/C(C)=C/c2ccc(O[C@@H]3O[C@H](C(C)O)[C@@H](O)[C@@H]3O)c(O)c2)[C@@H](O)[C@@H]1O (stereo partly drawn) [5'-DIHYDROMETHOXYHYGROMYCIN A]
180 nM | 250 nM | 10 µg/mL (≈ 19.6 µM) | 400 µg/mL (≈ 782 µM) | 400 µg/mL (≈ 782 µM) | 300 µg/mL (≈ 587 µM) | 20 µg/mL (≈ 39.1 µM) | 1 ×10³ /M/s | 75 µg/mL (≈ 147 µM) | 300 µg/mL (≈ 587 µM) | 5.8 mM | 5.1 s⁻¹ | CC(=O)[C@H]1O[C@@H](Oc2ccc(/C=C(\C)C(=O)N[C@@H]3[C@H](O)[C@@H](O)[C@H]4OCO[C@H]4[C@@H]3O)cc2O)[C@@H](O)[C@@H]1O [HYGROMYCIN A]
320 nM | 1000 nM | 150 µg/mL (≈ 300 µM) |  |  |  |  | 0.9 ×10³ /M/s |  |  | 63.6 mM | 31.7 s⁻¹ | CC(=O)[C@H]1O[C@@H](Oc2ccc(/C=C(\C)C(=O)N[C@@H]3[C@H](O)[C@@H](O)[C@@H](O)[C@@H](O)[C@@H]3O)cc2O)[C@@H](O)[C@@H]1O [DESMETHYLENEHYGROMYCIN A]
300 nM | 1500 nM | 20 µg/mL (≈ 38.9 µM) |  |  |  |  |  |  |  |  |  | C/C(=C\c1ccc(O[C@@H]2O[C@H](C(C)O)[C@@H](O)[C@@H]2O)c(O)c1)C(=O)N[C@@H]1[C@H](O)[C@@H](O)[C@H]2OCO[C@H]2[C@@H]1O (stereo partly drawn)
500 nM | 2000 nM | 150 µg/mL (≈ 292 µM) |  |  |  |  | 0.9 ×10³ /M/s |  |  | 19.8 mM | 15.5 s⁻¹ | CO[C@@H]1[C@H](O)[C@@H](O)[C@@H](NC(=O)/C(C)=C/c2ccc(O[C@@H]3O[C@H](C(C)=O)[C@@H](O)[C@@H]3O)c(O)c2)[C@@H](O)[C@@H]1O [METHOXYHYGROMYCIN A]
2700 nM | 14100 nM | 150 µg/mL (≈ 299 µM) |  |  |  |  |  |  |  |  |  | C/C(=C\c1ccc(O[C@@H]2O[C@H](C(C)O)[C@@H](O)[C@@H]2O)c(O)c1)C(=O)N[C@@H]1[C@H](O)[C@@H](O)[C@@H](O)[C@@H](O)[C@@H]1O (stereo partly drawn)
